Experiments:
C3 cells [1] = experiment: Calcitonin (CT) secretion/RIA assay to measure the ability of compound to increase cellular levels and secretion of human CT.
Phosphodiesterase 4 [2] = biological target: T1, Phosphodiesterase 4 (Homo sapiens, UniProt P27815+Q08499+Q07343+Q08493); experiment: PDE4 30 assay to measure the percent rolipram activity of the PDE4 assay at 30 uM concentration of the compound.; type: protein assay
Procedure, shortened: (§1)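 U937 PDE4 preparation, 1 µM [3H]cAMP, 37 °C, test compound at 30 µM. Activity scaled to rolipram: no rolipram inhibition = 0%, full rolipram inhibition (10 µM) = 100%.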

C3 cells [3] = experiment: CT-luci reporter gene assay to measure the ability to increase transcription of a […] linked to the human CT gene.
C3 cells [4] = experiment: as above; remark: listed apart in the source
Phosphodiesterase 4 [5] = biological target: T1, Phosphodiesterase 4; experiment: PDE4 30 assay to measure the percent rolipram activity of the PDE4 assay at 30 micro M concentration of the compound.; type: protein assay
Procedure, shortened: as §1

Phosphodiesterase 4 [6] = biological target: T1, Phosphodiesterase 4; experiment: Concentration at which 50% of the activity of the Phosphodiesterase 4 from Human U937 cells is inhibited; type: cell-based; conditions: u-937
Rattus norvegicus [7] = experiment: The compound was tested for its bone protection activity at 30 mg/kg/day by intra peritoneal administration.; type: functional
Procedure, shortened: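 Mature female Sprague-Dawley rats, bilaterally ovariectomized or sham-operated, 4-5 days recovery; compound in 1% Tween 80 in saline, i.p. 30 mg/kg/day for 4 weeks; 7-8 rats per group. Proximal tibia trabecular BMD by QCT under ketamine/xylazine/acepromazine; % protection with OVX = 0%, sham = 100%; p < 0.05.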

Phosphodiesterase 4 [8] = biological target: T1, Phosphodiesterase 4; experiment: Percent rolipram activity at 30 uM (PDE 30 assay); type: protein assay
Procedure, shortened: as §1

Rattus norvegicus [9] = experiment: The compound was tested for its bone protection activity at 50 mg/kg/day by oral administration.

| PDE4 inhibition relative to rolipram (Phosphodiesterase 4 [2]) [%] | PDE4 inhibition relative to rolipram (Phosphodiesterase 4 [5]) [%] | IC50 (Phosphodiesterase 4 [6]) [µM] | Rolipram activity (Phosphodiesterase 4 [8]) [%] | SMILES | CTS (C3 cells [1]) | TAR (C3 cells [3]) | TAR (C3 cells [4]) | Protection (Rattus norvegicus [7]) [%] | Protection (Rattus norvegicus [9]) [%] |
| --- | --- | --- | --- | --- | --- | --- | --- | --- | --- |
| 53 |  |  |  | CCCCn1c(=O)c2c(ncn2S(=O)(=O)c2ccccc2F)n(CCCC)c1=O | 1.7 | 2 |  |  |  |
| 54 |  |  |  | CCCCn1c(=O)c2c(ncn2S(=O)(=O)CCC)n(CCCC)c1=O | 2.2 | 2.3 |  |  |  |
| 86 |  |  |  | CCCCn1c(=O)c2c(ncn2S(=O)(=O)c2cc(F)ccc2C)n(CCCC)c1=O | 6.6 | 2.8 |  |  |  |
| 84 |  | 25.2 |  | CCCCn1c(=O)c2c(ncn2S(C)(=O)=O)n(CCCC)c1=O | 4.7 | 1.9 |  |  |  |
|  |  |  | 100 | CCCCn1c(=O)c2c(ncn2CC(C)=O)n(CCCC)c1=O [DENBUFYLLINE] | 3.5 |  | 2.1 | 49 |  |
| 92 |  |  |  | CCCCn1c(=O)c2c(ncn2S(=O)(=O)c2cc(C)ccc2C)n(CCCC)c1=O | 6.6 | 2.6 |  |  |  |
| 71 |  | 4.1 |  | CCCCn1c(=O)c2c(ncn2S(=O)(=O)CCCCl)n(CCCC)c1=O | 3.6 | 2.1 |  | 47 | 50 |
|  | 58 | 6 |  | CCCCn1c(=O)c2c(ncn2S(=O)(=O)c2c(C)cc(C)cc2C)n(CCCC)c1=O | 4 |  | 1.9 | 50 |  |
| 5 |  |  |  | CCCCn1c(=O)c2c(ncn2S(=O)(=O)c2ccccc2)n(CCCC)c1=O | 3.9 | 1.9 |  |  |  |
|  | 72 | 23.3 |  | CCCCn1c(=O)c2c(ncn2S(=O)(=O)c2cc(C)c(Cl)cc2C)n(CCCC)c1=O | 5.3 |  | 2.5 | 52 |  |
|  | 48 |  |  | CCCCn1c(=O)c2c(ncn2S(=O)(=O)c2cccs2)n(CCCC)c1=O | 2.9 |  | 2.2 |  |  |
|  | 7 | 3.2 |  | CCCCn1c(=O)c2c(ncn2S(=O)(=O)Cc2ccccc2)n(CCCC)c1=O | 5.1 |  | 2.3 | 25 |  |
| 12 |  |  |  | CCCCCCCCS(=O)(=O)n1cnc2c1c(=O)n(CCCC)c(=O)n2CCCC | 4.7 | 2.1 |  |  |  |
| 15 |  |  |  | CCCCn1c(=O)c2c(ncn2S(=O)(=O)CCCC)n(CCCC)c1=O | 4.7 | 2 |  | 23 |  |
| 49 |  |  |  | CCCCn1c(=O)c2c(ncn2S(=O)(=O)c2ccc(OC)cc2)n(CCCC)c1=O | 4.6 | 1.9 |  |  |  |
| 54 |  |  |  | CCCCOc1ccc(S(=O)(=O)n2cnc3c2c(=O)n(CCCC)c(=O)n3CCCC)cc1 | 5 |  | 2.2 |  |  |
|  | 95 |  |  | CCCCn1c(=O)c2c(nc(C)n2S(=O)(=O)CCCCl)n(CCCC)c1=O | 4.1 |  | 1.7 |  |  |

More lines, now with the values behind:

| SMILES | PDE4 inhibition relative to rolipram (Phosphodiesterase 4 [2]) [%] | PDE4 inhibition relative to rolipram (Phosphodiesterase 4 [5]) [%] | IC50 (Phosphodiesterase 4 [6]) [µM] | Rolipram activity (Phosphodiesterase 4 [8]) [%] | CTS (C3 cells [1]) | TAR (C3 cells [3]) | TAR (C3 cells [4]) | Protection (Rattus norvegicus [7]) [%] | Protection (Rattus norvegicus [9]) [%] |
| --- | --- | --- | --- | --- | --- | --- | --- | --- | --- |
| CCCCn1c(=O)n(CCC(C)C)c(=O)c2c1ncn2S(=O)(=O)c1ccc(OC)c(OC)c1 |  | 86 |  |  | 3.7 |  | 2.6 |  |  |
| CCCCn1c(=O)n(CC2CCC2)c(=O)c2c1ncn2S(=O)(=O)c1ccc(OC)c(OC)c1 |  | 87 |  |  | 0.9 |  | 2.9 |  |  |
| CCCCn1c(=O)n(CC2CC2)c(=O)c2c1ncn2S(=O)(=O)c1ccc(OC)c(OC)c1 |  | 97 |  |  | 0.7 |  | 2.8 |  |  |
| CCCCn1c(=O)c2c(ncn2S(=O)(=O)c2cccc([N+](=O)[O-])c2)n(CCCC)c1=O | 37 |  |  |  | 2.9 | 2 |  | 30 |  |
| CCCCn1c(=O)c2c(ncn2S(=O)(=O)c2ccc(NO)cc2)n(CCCC)c1=O | 18 |  |  |  | 5.6 |  | 2 |  |  |
| CCCCn1c(=O)[nH]c(=O)c2c1ncn2S(=O)(=O)c1ccc(OC)c(OC)c1 |  | 25 |  |  | 0.8 |  | 1.3 |  |  |
| CCCCCCCCn1c(=O)c2c(ncn2S(=O)(=O)c2ccc(OC)c(OC)c2)n(CCCC)c1=O |  | 0 |  |  | 1.1 |  | 0.7 |  |  |
| CCCCn1c(=O)c2c(nc(C)n2S(=O)(=O)c2ccccc2)n(CCCC)c1=O |  | 100 |  |  | 4 |  | 1.7 |  |  |
| CCCCn1c(=O)c2c(nc(C)n2S(=O)(=O)c2ccc(OC)c(OC)c2)n(CCCC)c1=O |  | 100 |  |  | 2.6 |  | 1.5 |  |  |
| CCCCn1c(=O)c2c(ncn2S(=O)(=O)c2ccc(OC(F)(F)F)cc2)n(CCCC)c1=O | 0 |  |  |  | 4.9 |  | 2 |  |  |
| CCCCn1c(=O)c2c(nc(C)n2S(=O)(=O)c2cccc3ccccc23)n(CCCC)c1=O |  | 94 |  |  | 2.2 |  | 1.7 |  |  |
| CCCCn1c(=O)c2c(ncn2S(=O)(=O)c2ccccc2C(=O)OC)n(CCCC)c1=O | 61 |  | 1.3 |  | 3.1 | 3.5 |  |  |  |
| CCCCn1c(=O)c2c(ncn2S(=O)(=O)c2ccc(C(C)(C)C)cc2)n(CCCC)c1=O |  | 33 |  |  | 5.1 |  | 1.8 |  |  |
| CCCCn1c(=O)c2c(ncn2S(=O)(=O)c2cccc3ccccc23)n(CCCC)c1=O |  | 17 |  |  | 4.5 |  | 2.5 | 37 |  |
| CCCCn1c(=O)c2c(nc(C)n2S(=O)(=O)c2cccc([N+](=O)[O-])c2)n(CCCC)c1=O |  | 85 |  |  | 3.7 |  | 1.8 |  |  |
| CCCCn1c(=O)c2c(ncn2S(=O)(=O)c2ccc(OC)c(OC)c2)n(CCCC)c1=O | 59 |  | 1.2 |  | 4.7 |  | 2.5 | 35 |  |
| CCCCn1c(=O)n(CC=C(C)C)c(=O)c2c1ncn2S(=O)(=O)c1ccc(OC)c(OC)c1 |  | 77 |  |  | 3.7 |  | 2.8 |  |  |

Source: ChEMBL document CHEMBL1132986, “Novel and selective calcitonin-inducing agents” (J Med Chem, 2000)
